Source: ChEMBL document CHEMBL6078676, “In Vitro and In Vivo Leishmanicidal Activity of Beauvericin” (J Nat Prod, 2024)
Converted amounts (≈) assume the structure as drawn. The source made the active and inactive calls. The calls are words filed in the database; no cut-off is given here.

Columns and labels:
[1] = test system: Leishmania amazonensis; assay: Induction of membrane morphological changes in Leishmania amazonensis IFLA/BR/67/PH8 promastigote assessed as aberrant nuclei 2.4 to 9.6 uM incubated for 24 hrs by optical microscopic analysis; assay type: functional, organism-based; details: dose 2.4-9.6 µM
[2] = test system: Leishmania amazonensis; assay: Induction of membrane morphological changes in Leishmania amazonensis IFLA/BR/67/PH8 promastigote assessed as shortening of cell body at 2.4 to 9.6 uM incubated for 24 hrs by optical microscopic analysis; assay type: functional, organism-based; details: dose 2.4-9.6 µM
[3] = test system: MDA-MB-231; assay: Inhibition of cell migration in human MDA-MB-231 cells; assay type: functional, cell-based
[4] = test system: PC-3; assay: Inhibition of cell migration in human PC-3 cells; assay type: functional, cell-based
[5] = Selectivity index, ratio of CC50 for cytotoxicity against mouse BMDM cells assessed as cell viability to EC50 for antileishmanial activity against Leishmania amazonensis IFLA/BR/67/PH8 intracellular amastigote; assay type: toxicity, cell-based; details: read-out: Ratio CC50/EC50
How it was run: (§1)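 Ratio of 24 h MTT CC50 in BALB/c BMDM to Leishmania EC50.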

[6] = test system: Leishmania amazonensis; assay: Antileishmanial activity against Leishmania amazonensis IFLA/BR/67/PH8 promastigote assessed as parasite killing incubated for 24 hrs; assay type: functional, organism-based; details: IFLA/BR/67/PH8, 24 h
How it was run: (§2)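 Axenic parasites (5 × 10^6/well) were exposed for 24 h to increasing concentrations of compound dissolved in DMSO. MTT (5 mg/mL) was added for 3 h and the reaction stopped with 20% SDS. Formazan was read at 600 nm against a 650 nm reference to give EC50. Leishmania grew in supplemented M199 pH 7.4 at 25 °C; T. cruzi Y epimastigotes grew in LIT with 10% FBS at 28 °C.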

[7] = Selectivity index, ratio of CC50 for cytotoxicity against mouse BMDM cells assessed as cell viability to EC50 for antileishmanial activity against Leishmania braziliensis MHOM/BR/91/H3227 promastigote assessed as parasite killing; assay type: toxicity, cell-based; details: read-out: Ratio CC50/EC50; how it was run: as §1
[8] = test system: Leishmania amazonensis; assay: Antileishmanial activity against Leishmania amazonensis IFLA/BR/67/PH8 amastigotes infected in female BALB/c mouse assessed as reduction in parasite burden at 5 to 10 mg/kg, ip administered for 15 days; assay type: functional, organism-based; details: dose 5-10 mg/kg, time 15.0 day
How it was run: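 Female BALB/c mice (35 days old) were infected at the tail base with ~1 × 10^6 stationary-phase L. amazonensis promastigotes. Treatment was 5 or 10 mg/kg/day ip in 150 μL DMSO/0.9% NaCl (1:9), daily for 15 days from week 7 to week 9; vehicle controls, 5 per group. Lesion parasite load was measured by limiting dilution in M199 with wells read after 7 days.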

[9] = test system: Leishmania amazonensis; assay: Induction of membrane morphological changes in Leishmania amazonensis IFLA/BR/67/PH8 promastigote assessed as rounding of cell body at 2.4 to 9.6 uM incubated for 24 hrs by optical microscopic analysis; assay type: functional, organism-based; details: dose 2.4-9.6 µM
[10] = test system: Leishmania amazonensis; assay: Antileishmanial activity against Leishmania amazonensis IFLA/BR/67/PH8 amastigotes infected in mouse BMDM cells assessed as inhibition of parasite growth upto 1.6 uM pre-infected in cells for 24 hrs followed by compound addition and measured after 48 hrs by cell imaging analysis; assay type: functional, organism-based
How it was run: (§3)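 BALB/c BMDM (4 × 10^5) on coverslips were infected with stationary-phase L. amazonensis promastigotes, MOI 5, for 24 h at 34 °C, 5% CO2. After a PBS wash, cells received fresh RPMI with 0.4–1.6 μM. Incubation ran 24 h, 48 h, or 24 + 24 h with fresh medium. Cells were MeOH-fixed and stained; ≥300 cells were counted for infection rate, amastigotes/100 macrophages, and their product, relative to untreated. Two independent assays in triplicate.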

[11] = test system: Leishmania amazonensis; assay: Antileishmanial activity against Leishmania amazonensis IFLA/BR/67/PH8 amastigotes infected in female BALB/c mouse assessed as total ulcerated area by measuring delay in ulcer progression at 5 mg/kg, topically administered for 32 days and measured after 8 to 13 week; details: route topical, time 8-13 weeks
[12] = test system: Leishmania amazonensis; assay: Antileishmanial activity against Leishmania amazonensis IFLA/BR/67/PH8 intracellular amastigote assessed as parasite killing incubated for 24 hrs; assay type: functional, organism-based; details: IFLA/BR/67/PH8, 24 h
[13] = test system: Leishmania braziliensis; assay: Antileishmanial activity against Leishmania braziliensis MHOM/BR/91/H3227 intracellular amastigote assessed as parasite killing incubated for 24 hrs; assay type: functional, organism-based; details: MHOM/BR/91/H3227, 24 h
[14] = test system: Trypanosoma cruzi; assay: Antitrypanosomal activity against Trypanosoma cruzi Y epimastigote assessed as parasite killing incubated for 24 hrs; assay type: functional, organism-based; how it was run: as §2
[15] = Selectivity index, ratio of CC50 for cytotoxicity against mouse BMDM cells assessed as cell viability to EC50 for antileishmanial activity against Leishmania braziliensis MHOM/BR/91/H3227 intracellular amastigote assessed as parasite killing; assay type: toxicity, cell-based; details: read-out: Ratio CC50/EC50; how it was run: as §1
[16] = test system: Leishmania amazonensis; assay: Antileishmanial activity against Leishmania amazonensis IFLA/BR/67/PH8 amastigotes infected in mouse BMDM cells assessed as reduction in infectivity index at 1.6 uM pre-infected in cells for 24 hrs followed by compound addition and measured after 48 hrs; assay type: functional; parameters: scale not given: the % may be the effect or the level left; how it was run: as §3
[17] = test system: Leishmania braziliensis; assay: Induction of membrane morphological changes in Leishmania braziliensis MHOM/BR/91/H3227 assessed as appearance of leaf-like promastigotes at 1.2 to 9.6 uM incubated for 24 hrs by optical microscopic analysis; assay type: functional, organism-based; details: dose 1.2-9.6 µM
[18] = test system: Leishmania braziliensis; assay: Induction of membrane morphological changes in Leishmania braziliensis MHOM/BR/91/H3227 assessed as appearance of slender cell bodies at 1.2 to 9.6 uM incubated for 24 hrs by optical microscopic analysis; assay type: functional, organism-based; details: dose 1.2-9.6 µM
[19] = test system: Leishmania amazonensis; assay: Antileishmanial activity against Leishmania amazonensis IFLA/BR/67/PH8 amastigotes infected in mouse BMDM cells at 1.6 uM pre-infected in cells for 24 hrs followed by compound addition and measured after 48 hrs; assay type: functional, organism-based; how it was run: as §3
[20] = Selectivity index, ratio of CC50 for cytotoxicity against mouse L929 cells assessed as cell viability to EC50 for antitrypanosomal activity against Trypanosoma cruzi Y epimastigote assessed as parasite killing; assay type: toxicity, cell-based; details: read-out: Ratio CC50/EC50
How it was run: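 Ratio of 24 h MTT CC50 in L929 fibroblasts to T. cruzi Y epimastigote EC50.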

[21] = test system: HaCaT; assay: Antiproliferative activity against human HaCaT cells assessed as inhibition of cell proliferation incubated for 72 hrs by MTT assay; assay type: functional, cell-based
[22] = test system: Leishmania amazonensis; assay: Induction of membrane morphological changes in Leishmania amazonensis IFLA/BR/67/PH8 promastigote assessed as cell debris formation 2.4 to 9.6 uM incubated for 24 hrs by optical microscopic analysis; assay type: functional, organism-based; details: dose 2.4-9.6 µM
[23] = test system: Leishmania amazonensis; assay: Antileishmanial activity against Leishmania amazonensis IFLA/BR/67/PH8 amastigotes infected in female BALB/c mouse assessed as reduction in mean lesion at 5 mg/kg, topically administered for 32 days and measured after 8 to 13 week; details: route topical, time 8-13 weeks
[24] = Cytotoxicity against mouse L929 cells assessed as cell viability measured for 24 hrs by MTT assay; assay type: toxicity, cell-based
How it was run: (§4)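 MTT viability after 24 h exposure to increasing concentrations (DMSO solution) gave CC50. BMDM (4 × 10^5/well) were differentiated for 7 days from female BALB/c marrow in RPMI with 20% FBS and 30% L929 supernatant. L929 fibroblasts (5 × 10^4/well) were in supplemented RPMI. Both were held at 37 °C, 5% CO2. Read at 600/650 nm after 3 h MTT and SDS stop.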

[25] = test system: Cell membrane; assay: Induction of cell membrane permeabilization in Leishmania amazonensis IFLA/BR/67/PH8 promastigotes incubated for 24 hrs; assay type: subcellular
How it was run: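 Promastigotes were incubated 24 h with 1.0 μM. Membrane permeability was measured by ethidium bromide fluorescence against untreated cells.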

[26] = test system: Leishmania braziliensis; assay: Antileishmanial activity against Leishmania braziliensis MHOM/BR/91/H3227 intracellular amastigotes infected in mouse BMDM cells assessed as reduction in infectivity index at 1.6 uM pre-infected in cells for 24 hrs followed by compound addition and measured after 48 hrs by cell imaging analysis; assay type: functional; parameters: scale not given: the % may be the effect or the level left
How it was run: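 BMDM infected with stationary-phase L. braziliensis promastigotes, MOI 10, for 24 h at 34 °C, 5% CO2. After washing, cells were given 0.4–1.6 μM in fresh RPMI for 48 h. MeOH fixation and staining, then ≥300 host cells counted. Infectivity index (infection rate × amastigotes per 100 macrophages) expressed relative to untreated; two independent assays in triplicate.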

[27] = Selectivity index, ratio of CC50 for cytotoxicity against mouse BMDM cells assessed as cell viability to EC50 for antileishmanial activity against Leishmania amazonensis IFLA/BR/67/PH8 promastigote assessed as parasite killing; assay type: toxicity, cell-based; details: read-out: Ratio CC50/EC50; how it was run: as §1
[28] = Cytotoxicity against mouse BMDM cells assessed as cell viability at 1.6 uM incubated for 24 hrs by MTT assay; assay type: toxicity, cell-based
[29] = test system: Leishmania braziliensis; assay: Antileishmanial activity against Leishmania braziliensis MHOM/BR/91/H3227 promastigote assessed as parasite killing incubated for 24 hrs; assay type: functional, organism-based; details: MHOM/BR/91/H3227, 24 h; how it was run: as §2
[30] = test system: Leishmania amazonensis; assay: Induction of membrane morphological changes in Leishmania amazonensis IFLA/BR/1967/PH8 promastigote upto 1.2 uM incubated for 24 hrs by optical microscopic analysis; assay type: functional, organism-based
[31] = test system: Leishmania braziliensis; assay: Induction of membrane morphological changes in Leishmania braziliensis MHOM/BR/91/H3227 assessed as appearance of sperm-like structure at 1.2 to 9.6 uM incubated for 24 hrs by optical microscopic analysis; assay type: functional, organism-based; details: dose 1.2-9.6 µM
[32] = Cytotoxicity against mouse BMDM cells assessed as cell viability incubated for 24 hrs by MTT assay; assay type: toxicity, cell-based; how it was run: as §4
[33] = test system: Leishmania amazonensis; assay: Antileishmanial activity against Leishmania amazonensis assessed as reduction in parasite proliferation incubated for 72 hrs; assay type: functional, organism-based
[34] = test system: Leishmania amazonensis; assay: Antileishmanial activity against Leishmania amazonensis assessed as reduction in parasite proliferation at 50 microg/ml incubated for 72 hrs; assay type: functional; parameters: scale not given: the % may be the effect or the level left; details: dose 50 µg/ml

CC(C)[C@H]1OC(=O)[C@H](Cc2ccccc2)N(C)C(=O)[C@@H](C(C)C)OC(=O)[C@H](Cc2ccccc2)N(C)C(=O)[C@@H](C(C)C)OC(=O)[C@H](Cc2ccccc2)N(C)C1=O
Activity [1]: Active | Activity [2]: Active | inhibition [3]: Active | inhibition [4]: Active | selectivity ratio [5]: 22.3 | EC50 [6]: 1200 nM | selectivity ratio [7]: 19.8 | Activity [8]: Active | Activity [9]: Active | Activity [10]: Active | Activity [11]: Active | EC50 [12]: 800 nM | EC50 [13]: 600 nM | EC50 [14]: 3400 nM | selectivity ratio [15]: 29.7 | Activity [16]: 95% | Activity [17]: Active | Activity [18]: Active | Activity [19]: Active | selectivity ratio [20]: 13.4 | IC50 [21]: 3900 nM | Activity [22]: Active | Activity [23]: inactive | CC50 at 24 h [24]: 45500 nM | Activity [25]: Active | Activity [26]: 89% | selectivity ratio [27]: 14.8 | Activity [28]: Non-toxic | EC50 [29]: 900 nM | Activity [30]: Active | Activity [31]: Active | CC50 at 24 h [32]: 17800 nM

O=c1cc(CO)occ1O [KOJIC ACID]
EC50 [33]: 27.8 µg/mL (≈ 196 µM) | Activity [34]: 79%

C[C@@H]1[C@H](O)[C@@H](C)/C=C/C=C/C=C/C=C/C=C/C=C/C=C/[C@H](O[C@@H]2O[C@H](C)[C@@H](O)[C@H](N)[C@@H]2O)C[C@@H]2O[C@](O)(C[C@@H](O)C[C@@H](O)[C@H](O)CC[C@@H](O)C[C@@H](O)CC(=O)O[C@H]1C)C[C@H](O)[C@H]2C(=O)O [AMPHOTERICIN B]
EC50 [6]: 200 nM | EC50 [12]: 200 nM | EC50 [13]: 200 nM | EC50 [14]: 2230 nM | EC50 [29]: 200 nM
